Values after ≈ are worked out from the molar mass of the structure shown.

The test system of test [1] is Candida albicans. Kind of test: In vitro antifungal activity against Candida albicans B. The format is functional. An outline of the steps:
(§1)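 Agar dilution in Sabouraud dextrose agar in microtitre wells. Drug stock in Me2SO, serial twofold dilutions to final 0.8–100 µg/mL, final Me2SO 1%. Candida inoculum 10^4 cells/mL, read after 24 h at 37 °C. Dermatophytes used mycelial inocula, read after 5 days at […]. MIC is the highest dilution with no visible growth. Run in duplicate.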

Another test deals with Trichophyton rubrum. Briefly: In vitro antifungal activity against Trichophyton rubrum. The format is functional. The essentials: as §1
For test [2], the system named is Candida albicans. Kind of test: In vitro antifungal activity against Candida albicans GB. The format is functional. An outline of the steps: as §1
A further test concerns Epidermophyton floccosum. Kind of test: In vitro antifungal activity against Epidermophyton floccosum. In kind it is functional. An outline of the steps:
as §1

Test [3] relates to Candida albicans. Kind of test: In vitro antifungal activity against Candida albicans A. The format is functional. An outline of the steps: as §1
For test [4], the system named is Candida albicans. Kind of test: In vitro antifungal activity against Candida albicans 3153. In kind it is functional. An outline of the steps:
as §1

In the next test the test system is Trichophyton benhamiae. Kind of test: In vitro antifungal activity against Trichophyton mentagrophytes. In kind it is functional, Arthroderma benhamiae. An outline of the steps: as §1
The subject of another test is Microsporum canis. Briefly: In vitro antifungal activity against Microsporum canis. In kind it is functional. An outline of the steps: as §1
Test [5] relates to Cavia porcellus. Kind of test: Effect of topical administration (1% w/v) on course of expt. Ringworm infections in guinea pig by Trichophyton mentagrophytes. In kind it is functional. An outline of the steps: (§2)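 Female guinea pigs, eight per group, shaved backs infected with a saline suspension of T. mentagrophytes spores. Drug given orally or applied topically; topical positive control was a 1% w/v solution in polyethylene glycol 200. Disease course followed by culture of skin and hair samples from on and around the infection sites. Result given as % reduction in recovery versus control.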

For test [6], the system named is Rattus norvegicus. Briefly: Percent reduction in recovery of Candida albicans (experimental vaginitis) in rats by topical administration at 1% w/v. The format is functional, Vagina.
Test [7] has as its system Cavia porcellus. Briefly: Effect of oral administration (60 mg/kg) on course of expt. Ringworm infections in guinea pig by Trichophyton mentagrophytes. The format is functional. An outline of the steps:
as §2

Test [8] relates to Rattus norvegicus. Kind of test: Percent reduction in recovery of Candida albicans (experimental vaginitis) in rats at 10 mg/kg (po). In kind it is functional, Vagina. An outline of the steps: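 Female Wistar rats, 6 per group, hysterectomized and ovariectomized. Pseudoestrus induced and kept by s.c. estradiol diacetate (125 µg) every 3 days. Infected intravaginally with 10^7 C. albicans cells on 2 successive days, with 2 days to establish. Maximal infection meant >600 colonies per 50 µL vaginal washing. Dosed by oral gavage; % reduction in recovery versus control.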

For test [9], the system named is Mus musculus. Kind of test: Effect of oral administration (10 mg/kg) on recovery of Candida albicans from kidneys of mice with expt. candidal infection. In kind it is functional. An outline of the steps: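 Mice (10 per group) infected intravenously with a sublethal dose (50 × 10^4 cells) of C. albicans. Oral gavage at 0 and 24 h after infection. Kidneys excised 2 days post-infection, weighed and homogenized. Diluted homogenates plated on glucose-peptone agar for 24 h at 37 °C. Colony counts compared with infected, untreated controls and expressed as % reduction.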

Test [10] relates to Rattus norvegicus. Kind of test: Percent reduction in recovery of Candida albicans (experimental vaginitis) n rats at 20 mg/kg (po). The format is functional, Vagina. An outline of the steps: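 Female Wistar rats, 6 per group, hysterectomized and ovariectomized. Pseudoestrus induced with subcutaneous estradiol diacetate (125 µg) after 3 weeks, then every 3 days. Infected intravaginally with 10^7 C. albicans cells on 2 successive days; treatment began 2 days later. Infection confirmed by >600 colonies per 50 µL vaginal washings. Oral dosing by gavage. Result given as % reduction in recovery versus control.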

Test [11] deals with Cavia porcellus. Kind of test: Effect of oral administration (30 mg/kg) on course of expt. Ringworm infections in guinea pig by Trichophyton mentagrophytes. The format is functional. The essentials: as §2
The test system of test [12] is Mus musculus. Kind of test: Effect of oral administration (2.5 mg/kg) on recovery of Candida albicans from kidneys of mice with expt. candidal infection. The format is functional. An outline of the steps:
(§3)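 Mice, 10 per group, infected intravenously with a sublethal dose (50 × 10^4 cells) of C. albicans. Oral gavage at 0 and 24 h after infection. Killed 2 days post-infection; kidneys excised, weighed, homogenized, diluted and plated on glucose-peptone agar, 24 h at 37 °C. Colony counts compared with infected untreated controls, given as % reduction.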

Test [13] relates to Rattus norvegicus. Kind of test: Percent reduction in recovery of Candida albicans (experimental vaginitis) n rats by topical administration at 1% w/v. In kind it is functional, Vagina.
Test [14] relates to Mus musculus. Kind of test: Effect of oral administration (5 mg/kg) on recovery of Candida albicans from kidneys of mice with expt. candidal infection. The format is functional. The essentials: as §3
The subject of test [15] is Cavia porcellus. Kind of test: Effect of topical administration (2% w/v) on course of expt. Ringworm infections in guinea pig by Trichophyton mentagrophytes. In kind it is functional. The essentials:
as §2

In test [16] the test system is Mus musculus. Briefly: Effect of oral administration (20 mg/kg) on recovery of Candida albicans from kidneys of mice with expt. candidal infection. In kind it is functional. An outline of the steps:
as §3

As to `Cl.Clc1ccc(/C(Cn2ccnc2)=N\Nc2c(Cl)cccc2Cl)s1`, the MIC stood at 6.2 µg/mL in the test on Candida albicans [1]; 12.5 µg/mL in the test with Trichophyton rubrum; 12.5 µg/mL in the test on Candida albicans [2]; 25 µg/mL against Epidermophyton floccosum; 6.2 µg/mL against Candida albicans [3]; 12.5 µg/mL against Candida albicans [4]. Besides, the results for the MIC in the test on Trichophyton benhamiae and in the test with Microsporum canis were 12.5 µg/mL and 25 µg/mL, respectively.
As for `Clc1ccccc1C(c1ccccc1)(c1ccccc1)n1ccnc1` [CLOTRIMAZOLE], the Reduction with Cavia porcellus [5] was 88%; with Rattus norvegicus [6], 75%.
In turn, `COC1=CC(=O)C[C@@H](C)[C@]12Oc1c(Cl)c(OC)cc(OC)c1C2=O` [GRISEOFULVIN] showed a Reduction with Cavia porcellus [7] of 90%.
For the compound `CC(=O)N1CCN(c2ccc(OCC3COC(Cn4ccnc4)(c4ccc(Cl)cc4Cl)O3)cc2)CC1` (stereo not drawn) [KETOCONAZOLE], the Reduction in the test on Rattus norvegicus [8] is given as 68%; in the test with Mus musculus [9] it was 57%.
`Clc1ccc(COC(Cn2ccnc2)c2ccc(Cl)cc2Cl)c(Cl)c1` (stereo not drawn) [MICONAZOLE]: the MIC in the test with Candida albicans [1] came to 6.2 µg/mL (≈ 14.9 µM); against Trichophyton rubrum it was 1.6 µg/mL (≈ 3.84 µM); in the test on Candida albicans [2], 6.2 µg/mL (≈ 14.9 µM); with Epidermophyton floccosum, 12.5 µg/mL (≈ 30 µM); against Candida albicans [3] it was 6.2 µg/mL (≈ 14.9 µM); with Candida albicans [4] it was 12.5 µg/mL (≈ 30 µM). In addition, the MIC stood at 1.6 µg/mL (≈ 3.84 µM) in the test with Trichophyton benhamiae and 6.2 µg/mL (≈ 14.9 µM) against Microsporum canis.
For the compound `Cl.Clc1ccc(/C(Cn2ccnc2)=N/Nc2c(Cl)cccc2Cl)s1` [ZINOCONAZOLE HYDROCHLORIDE], the Reduction was 47% with Rattus norvegicus [8]; 63% with Rattus norvegicus [10]; 70% in the test on Cavia porcellus [11]; 9% in the test with Mus musculus [12]; 54% in the test on Rattus norvegicus [13]; 43% in the test on Mus musculus [14]. For the same compound, the Reduction with Cavia porcellus [15] is listed as 77%; with Mus musculus [16] it was 44%; with Mus musculus [9] it was 65%. Further, the MIC was 6.2 µg/mL against Candida albicans [1]; 25 µg/mL with Trichophyton rubrum; 12.5 µg/mL in the test on Candida albicans [2]; 25 µg/mL in the test on Epidermophyton floccosum; 6.2 µg/mL in the test with Candida albicans [3]; 12.5 µg/mL against Candida albicans [4]. Further, the results for the MIC against Trichophyton benhamiae and against Microsporum canis were 12.5 µg/mL and 25 µg/mL, respectively.

Values taken from ChEMBL document CHEMBL1122351, “Synthesis of (E)-1-(5-chlorothien-2-yl)-2-(1H-imidazol-1-yl)ethanone 2,6-dichlorophenylhydrazone hydrochloride, a novel, orally active antifungal agent” (1983).
